MC4R antag cAMP – MC4R antagonists of cAMP signaling, primary screen, cell-based, TR-FRET, antagonist arm of biased-ligand search. Melanocortin receptor 4 (Homo sapiens), P32245. MC4R-expressing cells, MTII-stimulated cAMP, LANCE TR-FRET. inhibition, % at 6.5 µM. 360,000 tested, 0.48% active. AID 540295, 2011;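 active = inhibition above its plate's cutoff, the mean of tested wells on that plate plus 3 SD, cut at about 29% in these data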;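 also: 0% = Melanotan II alone and 100% = Melanotan II plus saturating MCL0020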
Target sequence (P32245 whole entry, looked up): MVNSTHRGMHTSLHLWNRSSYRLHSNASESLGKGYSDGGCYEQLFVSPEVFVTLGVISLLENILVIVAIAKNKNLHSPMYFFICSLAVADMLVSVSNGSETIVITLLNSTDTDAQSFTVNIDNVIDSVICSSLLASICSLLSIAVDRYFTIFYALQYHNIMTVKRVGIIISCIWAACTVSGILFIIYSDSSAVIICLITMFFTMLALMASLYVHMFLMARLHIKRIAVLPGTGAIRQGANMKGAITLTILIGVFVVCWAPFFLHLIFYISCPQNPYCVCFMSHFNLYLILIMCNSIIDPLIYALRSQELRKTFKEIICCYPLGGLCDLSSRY
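Test system: U2OS cells stably expressing human melanocortin 4 receptor (MC4R); also added: Melanotan II challenge; compound: 6.5 µM single dose; timing: 30-min compound preincubation, 1-h Melanotan II challenge, 1-h detection, room temperature; signal: Eu-cAMP/anti-cAMP TR-FRET, emission 671 nm; repeats: one well per compound, no replicates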
AHR activator – AHR activators, primary screen, cell-based, luminescence, luciferase reporter, human | Aryl hydrocarbon receptor (Homo sapiens), P35869 | AHR-responsive luciferase reporter cells | activation, % at 5 µM | 320,000 tested, 2.5% active | AID 2796, 2010; in the data active = activation above about 47%;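 also: 0% = vehicle wells and 100% = reference agonist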
FXN GAA850 act – FXN promoter activators, primary screen, cell-based, luciferase luminescence, HEK293 lucGAA850 | AID 540364, 2011 | HEK293 lucGAA850 FXN promoter luciferase reporter, 24 h; percent of 10 µM SAHA response | activation, % at 6 µM | 360,000 tested, 0.56% active;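 active = activation above the average of all compounds screened plus 3 SD, cutoff fixed separately per campaign, cut at about 7.5% in these data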;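 also: 0% = DMSO wells and 100% = 10 µM SAHA wells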
m5-HT2A agonist – mouse Htr2a agonists via beta-arrestin recruitment, primary screen, cell-based, luminescence. activation, % at 7.6 µM. CHO-K1 mHTR2A beta-arrestin complementation; percent of 30 µM serotonin response. 5-hydroxytryptamine receptor 2A (Mus musculus), P35363. 360,000 tested, 0.66% active;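 active = activation above a run cutoff, the mean activation of all tested compounds plus 3 SD, cut at about 14% in these data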;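 also: 0% = plate median of compound wells and 100% = 30 µM serotonin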
MC4R barr agon – MC4R agonists recruiting beta-arrestin, primary screen, cell-based, luminescence, agonist arm of biased-ligand search; Melanocortin receptor 4 (Homo sapiens), P32245; 360,000 tested, 0.98% active; activation, % at 8.9 µM; U2OS MC4R beta-arrestin complementation; percent of melanotan II response, DMSO zero;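 active = activation above a per-plate cutoff, the mean activation of sample wells on that plate plus 3 SD, cut at about 8% in these data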
U2OS cAMP counter – nonselective cAMP signaling inhibitors, parental cells, counter-screen for MC4R biased antagonist project, cell-based, TR-FRET, U2OS, forskolin, triplicate | shares compounds with MC4R antag cAMP | LANCE TR-FRET | inhibition, % at 6.5 µM | 1,600 tested, 26% active | AID 602193, 2012;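 active = mean inhibition over triplicates above the low-control well mean plus 3 SD, set per campaign, cut at about 13% in these data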;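 also: signal is single emission at 671 nm which falls as cellular cAMP rises; 0% = forskolin-stimulated wells and 100% = buffer without forskolin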
MC4R cAMP antag – MC4R cAMP antagonists, retest, confirmation, cell-based, TR-FRET; 1,600 tested, 27% active; MC4R-expressing cells, MTII-stimulated cAMP; shares compounds with MC4R antag cAMP; inhibition, % at 6.5 µM; AID 602195, 2012; in the data active = inhibition above about 29%;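 also: 0% = agonist stimulated wells alone and 100% = agonist stimulated wells plus saturating reference antagonist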
Active calls of the source: *; . = not tested or not shown. Compounds with a hit are over-represented: about 4.7% of the library has one in this group of screens.

SMILES | MC4R antag cAMP | AHR activator | FXN GAA850 act | m5-HT2A agonist | MC4R barr agon | U2OS cAMP counter | MC4R cAMP antag
CC(=O)c1ccc(NC(=O)C2=CC(c3cccs3)=NS(=O)(=O)N2C)cc1 | 6.5 | 0.4 | 0.0 | -0.6 | -1.7 | . | .
CC(=O)OC1OCCOC1NC(=S)Nc1ccc(C)cc1 (stereo not given) | 32.0* | 0.3 | -0.3 | 2.6 | -0.7 | 1.1 | -8.1
O=C(CN1C(=O)NC(c2ccc(F)cc2)C1=O)NC1CCCCC1 (stereo not given) | -4.9 | 0.5 | 1.3 | -4.8 | -0.2 | . | .
O=C1c2ccccc2C(=O)N1SC1CCCCC1 | 29.2* | 2.1 | -6.4 | 3.5 | 3.5 | 8.3 | 24.7
COc1ccc(Nc2nc(N)nc(CN3CCOCC3)n2)cc1 | 3.6 | 11.3 | 1.2 | -3.4 | -0.2 | . | .
S=C(NC1CC1)NC1CCCc2ccccc21 (stereo not given) | 28.5* | -2.2 | 0.1 | 0.9 | 3.2 | 5.5 | 3.7
COc1ccccc1-c1nc(NC(C)=O)n[nH]1 | . | 29.1 | . | . | . | . | .
O=C(O)C[C@H]1c2ccccc2S(=O)(=O)N1c1ccccc1 | 7.3 | 1.8 | -0.3 | -4.3 | -0.3 | . | .
CC(=O)N1CCN(c2cc(-c3ccccc3)nc3cc(-c4cccc(Cl)c4)nn23)CC1 | 40.9* | . | -1.4 | 4.5 | 4.7 | 0.5 | 8.3
Cc1ccc(NC(=O)CSc2nnc(CNC(=O)c3cccs3)o2)cc1 | 30.8* | 9.5 | -0.9 | -0.5 | 0.8 | 0.0 | -3.6
COC(=O)c1ccccc1NC(=O)N1CCN(S(C)(=O)=O)CC1 | 30.9* | 4.2 | -0.2 | 5.6 | 0.4 | -0.1 | 4.8
O=C(Oc1ccc(C(=S)N2CCOCC2)cc1)c1ccc([N+](=O)[O-])cc1 | 34.5* | -1.9 | -0.8 | -4.2 | 0.5 | -1.1 | -17.6
C=CCNc1nnc(Cc2ccc(C(C)C)cc2)c(=O)[nH]1 | -8.0 | 1.4 | -2.4 | -2.2 | -3.2 | . | .
COc1cc(OC)cc(C(=O)N2CCN(Cc3ccccc3[N+](=O)[O-])CC2)c1 | 28.7* | -1.9 | 1.4 | 1.3 | 2.5 | -1.6 | -8.6
CCC(OC(=O)c1ccc(S(C)(=O)=O)c([N+](=O)[O-])c1)C(=O)NC1C2CC3CC(C2)CC1C3 (stereo not given) | 60.4* | . | -0.8 | -2.8 | -2.0 | -9.1 | 12.2
COc1ccc(CNC(=O)c2oc3ccc(S(=O)(=O)N4CCOCC4)cc3c2C)cc1 | 31.8* | 0.1 | 0.8 | -7.1 | 0.7 | -0.8 | 4.2
CCOC(=O)C1=C(C)N=c2s/c(=C/c3ccc(OCC(=O)O)cc3)c(=O)n2C1c1ccc(F)cc1 (stereo not given) | 29.6* | -0.1 | 2.5 | 4.1 | -0.1 | 1.7 | -5.2
CCN(CC)S(=O)(=O)c1cc(C(=O)Nc2nncs2)c(Cl)cc1Cl | 42.8* | 1.4 | -0.4 | 2.9 | -2.2 | 16.9* | 43.1*
COCCn1c(C(C)C)nc2oc3ccccc3c(=O)c2c1=O | 14.5 | 3.4 | -1.0 | 6.0 | 0.0 | . | .
COc1cccc(CC(=O)OCC(=O)NNC(=O)c2ccc(Br)cc2)c1 | -2.5 | 3.5 | -1.6 | 2.7 | 0.6 | . | .
NC(=O)N/N=C/c1cn(-c2ccccc2)nc1-c1cccs1 | 6.4 | 32.7 | 7.3 | -4.6 | -1.3 | . | .
Cc1ccc(-n2nc3c(c2NC(=O)c2ccc(S(=O)(=O)N4CCOCC4)cc2)CSC3)c(C)c1 | 32.3* | -0.5 | 0.6 | 2.0 | 1.1 | -0.7 | -1.9
O=C1C(Cl)=C(NCCc2ccccc2)C(=O)c2ccccc21 | 42.4* | . | 2.5 | -3.0 | -3.9 | 9.5 | -18.3
O=C1CCC(=O)N1CC1CC2CCC1C2 (stereo not given) | 36.8* | 2.5 | -1.1 | -10.5 | 0.5 | 1.3 | -2.1
COC(=O)c1c(C(=O)OC)c(-c2ccc(Br)cc2)n2c1CS(=O)C2 (stereo not given) | -5.0 | 3.1 | 1.8 | -3.1 | 0.2 | . | .
SMILES | MC4R antag cAMP | AHR activator | FXN GAA850 act | m5-HT2A agonist | MC4R barr agon | U2OS cAMP counter | MC4R cAMP antag
Fc1cccc(Nc2nc3ccccc3n3nnnc23)c1 | -0.4 | 46.7 | 3.9 | 3.3 | 1.5 | . | .
CC(c1ccccc1)n1cnc2ccccc2c1=O (stereo not given) | 2.2 | 3.0 | 0.4 | -2.1 | -1.1 | . | .
O=C(COC(=O)[C@H](Cc1ccccc1)NC(=O)c1ccco1)NCc1ccccc1 | 29.3* | 0.1 | -0.2 | -1.5 | -1.8 | 6.8 | 13.8
CC1C(=O)N(Cc2cn(CCC3OCCCO3)nn2)CCS(=O)(=O)N1Cc1ccc(-c2ccc(Cl)c(Cl)c2)cc1 (stereo not given) | 12.1 | . | -2.7 | 5.3 | -1.0 | . | .
O=C(CNC(=O)c1ccccc1)Nc1cccc(C(F)(F)F)c1 | 8.1 | 1.3 | 3.4 | 0.1 | 0.0 | . | .
N#C/C(=C/c1ccco1)C(N)=S | -3.9 | 1.1 | 1.5 | 1.2 | -0.9 | . | .
COc1ccc(-c2sc3ccc(N4CCOCC4)cc3c2C#CCO)cc1 | 12.6 | 24.7 | -4.5 | -3.2 | -2.5 | . | .
O=C(O)C[C@H]1c2ccc(C(F)(F)F)cc2S(=O)(=O)N1C1CCCCC1 | -0.6 | -0.4 | -1.0 | 0.2 | -0.9 | . | .
C=CCn1c(=S)[nH]c2scc(-c3cccs3)c2c1=O | 51.1* | . | 2.2 | -3.2 | -1.6 | 17.0* | 27.8
COc1ccc(C(=O)Nc2cc(=O)n(C)c(=O)n2C)cc1 | 14.7 | 1.7 | 3.9 | 5.9 | -1.2 | . | .
CC(C)[C@@H]1Cc2[nH]c(=O)[nH]c(=O)c2[C@H](C)O1 | . | . | . | -2.1 | . | . | .
COc1cccc(CN2CC(C(=O)N(C)Cc3ccnc4ccccc34)CCC2=O)c1 (stereo not given) | 10.3 | 0.0 | 2.7 | -3.5 | -0.3 | . | .
O=C(Nc1ccnc(-c2ccncc2)n1)c1ccc(Cl)cc1 | 0.0 | 13.4 | 2.2 | 3.0 | 1.3 | . | .
Cc1ccccc1CN1CCC(Oc2ccc(C(=O)N3CCCC3)cc2)CC1 | 28.7* | 3.4 | 0.4 | 6.0 | 0.3 | -0.5 | -3.0

Compound activity: PubChem, The Scripps Research Institute Molecular Screening Center
